From ChEMBL document CHEMBL1129746, “Structure-based design of HIV protease inhibitors: sulfonamide-containing 5,6-dihydro-4-hydroxy-2-pyrones as non-peptidic inhibitors” (J Med Chem, 1996)

How the values were obtained:
[1] = target: Human immunodeficiency virus 1; experiment: Tested for antiviral activity in HIV-1 IIIB-infected H9 cells
[2] = target: Human immunodeficiency virus type 1 protease (Human immunodeficiency virus 1, UniProt Q72874); experiment: (§1) Tested for inhibition of HIV protease
Method in brief: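 Ki measured against a tandemly linked (single-chain) HIV protease construct, used because the native dimeric enzyme dissociates at low enzyme concentration.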

[3] = target: Human immunodeficiency virus type 1 protease (Human immunodeficiency virus 1) (UniProt Q72874); experiment: as §1
[4] = tested on: Human immunodeficiency virus type 1 protease (Human immunodeficiency virus 1), Q72874 [Q7K,L33I,L63I]
[5] = target: Human immunodeficiency virus type 1 protease (Human immunodeficiency virus 1, UniProt Q72874, L33I/L63I/Q7K); experiment: Compound was tested for inhibition of HIV protease triple mutant (Q7K/L33I/L63I)
in vivo = settings: rat, plasma, iv, 5 mg/kg
[6] = Totla clearance of compound reported after 5 mg/kg i.v. dose in rat; format: ADME, organism-based; parameters: dose 5 mg/kg, route intravenous; settings: in vivo, iv, read-out: CLtotal (converted)
Method in brief: (§2)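 Rats (n = 3) dosed intravenously at 5 mg/kg in 10% propylene glycol with 22.5% (hydroxypropyl)-β-cyclodextrin (2 mg/g formulation). Blood levels followed over time to derive total clearance and steady-state volume.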

[7] = target: Human immunodeficiency virus type 1 protease (Human immunodeficiency virus 1) (UniProt Q72874); experiment: Compound was tested for inhibition of HIV protease in AZT Resistant HIV-1 clinical isolates in primary PBMC
Method in brief: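 A panel of 10 AZT-resistant HIV-1 clinical isolates was grown in primary PBMC using a standardized PBMC drug-susceptibility assay.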

[8] = Oral bioavailability of compound reported after 5 mg/kg i.v. dose in rat; format: ADME, organism-based; settings: in vivo, 10 mg/kg, in the assay text read “after 10 mg/kg oral dose” for “after 5 mg/kg i.v. dose”
Method in brief: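 Rats given 10 mg/kg orally (n = 9) in 0.01 M sodium hydroxide, pH 10, at 2 mg/g, and 5 mg/kg intravenously (n = 3) in 10% propylene glycol/22.5% hydroxypropyl-β-cyclodextrin. Time-course blood levels compared; F calculated relative to the intravenous dose.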

Pepsin A = Pepsin A (Homo sapiens, UniProt P0DJD9); experiment: Inhibition of human pepsin
Chain of Pepsin A (P0DJD9 whole entry): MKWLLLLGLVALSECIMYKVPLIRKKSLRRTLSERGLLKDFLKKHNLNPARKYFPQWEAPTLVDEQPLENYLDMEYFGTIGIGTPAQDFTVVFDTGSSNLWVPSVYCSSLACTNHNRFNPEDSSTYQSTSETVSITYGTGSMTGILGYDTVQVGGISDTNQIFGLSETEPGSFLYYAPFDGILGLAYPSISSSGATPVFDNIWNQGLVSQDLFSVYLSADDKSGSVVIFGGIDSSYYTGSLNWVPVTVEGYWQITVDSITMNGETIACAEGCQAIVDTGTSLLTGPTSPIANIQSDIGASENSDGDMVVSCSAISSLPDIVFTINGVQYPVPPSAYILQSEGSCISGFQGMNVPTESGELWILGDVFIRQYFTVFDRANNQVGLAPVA

Cathepsin E = target: T1, Cathepsin E (Homo sapiens, UniProt P14091); experiment: Compound was tested for inhibition human Cathepsin E
T1 sequence (P14091 whole entry): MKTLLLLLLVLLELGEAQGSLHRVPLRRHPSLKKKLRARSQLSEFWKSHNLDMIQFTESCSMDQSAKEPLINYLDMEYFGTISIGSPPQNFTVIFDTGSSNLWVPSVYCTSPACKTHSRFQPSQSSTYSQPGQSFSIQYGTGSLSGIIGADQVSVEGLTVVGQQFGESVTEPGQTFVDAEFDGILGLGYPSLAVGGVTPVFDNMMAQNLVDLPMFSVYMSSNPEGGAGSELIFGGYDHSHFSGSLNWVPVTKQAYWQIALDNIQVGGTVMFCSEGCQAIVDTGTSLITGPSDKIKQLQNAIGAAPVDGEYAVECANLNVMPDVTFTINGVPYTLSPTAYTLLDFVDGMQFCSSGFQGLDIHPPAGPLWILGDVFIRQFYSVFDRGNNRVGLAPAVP

Cathepsin D = Cathepsin D (Homo sapiens, UniProt P07339); experiment: Compound was tested for inhibition human Cathepsin D
Chain of Cathepsin D (P07339 65-162 limits assumed): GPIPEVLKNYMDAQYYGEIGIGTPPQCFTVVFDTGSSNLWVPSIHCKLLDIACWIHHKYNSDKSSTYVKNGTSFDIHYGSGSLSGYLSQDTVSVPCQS
Chain of Cathepsin D (P07339 169-412 limits assumed): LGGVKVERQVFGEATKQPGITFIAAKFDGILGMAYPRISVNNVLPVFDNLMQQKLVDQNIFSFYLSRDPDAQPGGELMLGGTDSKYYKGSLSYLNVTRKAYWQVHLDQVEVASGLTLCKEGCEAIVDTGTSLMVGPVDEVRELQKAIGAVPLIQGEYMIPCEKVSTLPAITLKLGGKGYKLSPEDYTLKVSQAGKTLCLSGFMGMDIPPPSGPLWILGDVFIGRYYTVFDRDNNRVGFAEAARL

[9] = Volume distribution of compound reported after 5 mg/kg i.v. dose in rat; format: ADME, organism-based; parameters: dose 5 mg/kg, route intravenous; settings: in vivo, iv, read-out: Vss
Method in brief: as §2

IC50 [1] [nM] | Ki [2] [nM] | IC90 [3] [nM] | SMILES | other results
– | 6 | 4300 | CCCC1(CCc2ccccc2)CC(=O)C(C(CC)c2cccc(NS(=O)(=O)c3ccc(F)cc3)c2)=C(O)O1 (configuration not stated) | –
– | – | 3000 | CCC[C@@]1(CCc2ccccc2)CC(=O)C([C@@H](CC)c2cccc(NS(=O)(=O)c3ccc(C(F)(F)F)cn3)c2)=C(O)O1 (stereo in doubt; form 1) [listing 1 of 2 here] | –
– | 17 | 7300 | CCCC1(CCc2ccccc2)CC(=O)C(C(CC)c2cccc(NS(=O)(=O)c3ccccc3)c2)=C(O)O1 (configuration not stated) | –
110 | 0.04 | 890 | CCC[C@@]1(CCc2ccccc2)CC(=O)C([C@@H](CC)c2cccc(NS(=O)(=O)c3ccc(C#N)cn3)c2)=C(O)O1 | –
– | – | 1800 | CCC[C@@]1(CCc2ccccc2)CC(=O)C([C@@H](CC)c2cccc(NS(=O)(=O)c3ccc(C(F)(F)F)cn3)c2)=C(O)O1 (stereo in doubt; form 2) [listing 1 of 2 here] | –
– | 0.22 | – | CCC[C@@]1(CCc2ccccc2)CC(=O)C([C@@H](CC)c2cccc(NS(=O)(=O)c3ccc(C(F)(F)F)cn3)c2)=C(O)O1 (stereo in doubt; form 1) [listing 2 of 2 here] | –
– | 3 | 3000 | CCCC1(CCc2ccccc2)CC(=O)C(C(CC)c2cccc(NS(=O)(=O)c3cccc4cccnc34)c2)=C(O)O1 (configuration not stated) | –
– | 0.032 | – | CCC[C@@]1(CCc2ccccc2)CC(=O)C([C@@H](CC)c2cccc(NS(=O)(=O)c3ccc(C(F)(F)F)cn3)c2)=C(O)O1 (stereo in doubt; form 2) [listing 2 of 2 here] | –
– | 8 | 4200 | CCCC1(CCc2ccccc2)CC(=O)C(C(CC)c2cccc(NS(=O)(=O)c3ccc(C#N)cc3)c2)=C(O)O1 (configuration not stated) | –
> 1000 | 0.12 | > 1000 | CCC[C@]1(CCc2ccccc2)CC(=O)C([C@@H](CC)c2cccc(NS(=O)(=O)c3ccc(C#N)cn3)c2)=C(O)O1 | –
140 | 0.018 | 840 | CCC[C@]1(CCc2ccccc2)CC(=O)C([C@H](CC)c2cccc(NS(=O)(=O)c3ccc(C(F)(F)F)cn3)c2)=C(O)O1 | –
– | 35 | – | CCCC1(CCc2ccccc2)C=c2oc(=O)c(C(CC)c3ccccc3)c(O)c2=CC1 (configuration not stated) | –
490 | 0.1 | 1000 | CCC[C@]1(CCc2ccccc2)CC(=O)C([C@H](CC)c2cccc(NS(=O)(=O)c3ccc(C#N)cn3)c2)=C(O)O1 | –
– | 0.007 | 260 | CCC[C@@]1(CCc2ccccc2)CC(O)=C([C@H](CC)c2cccc(NS(=O)(=O)c3ccc(C#N)cn3)c2)C(=O)O1 | –

Continued, molecule first:

SMILES | IC50 [1] [nM] | Ki [2] [nM] | IC90 [3] [nM] | other results
CCC(Cc1ccccc1)c1cc(O)c(C(CC)c2ccccc2)c(=O)o1 (configuration not stated) | 3000 | – | – | –
CCC[C@]1(CCc2ccccc2)CC(=O)C([C@@H](CC)c2cccc(NS(=O)(=O)c3cn(C)cn3)c2)=C(O)O1 (stereo in doubt; Vd) [listing 1 of 2 here] | – | – | > 1000 | –
CCC[C@]1(CCc2ccccc2)CC(=O)C([C@@H](CC)c2cccc(NS(=O)(=O)c3cn(C)cn3)c2)=C(O)O1 (stereo in doubt; Vc) [listing 1 of 2 here] | > 1000 | 1 | – | –
CCCC1(CCc2ccccc2)CC(=O)C(C(CC)c2cccc(NS(=O)(=O)c3cn(C)cn3)c2)=C(O)O1 (configuration not stated) | – | – | – | IC90 [4]: 900 nM; IC50 [5]: 500 nM; Ki [5]: 1 nM
CCC[C@]1(CCc2ccccc2)CC(=O)C([C@@H](CC)c2cccc(NS(=O)(=O)c3cn(C)cn3)c2)=C(O)O1 (stereo in doubt; Vd) [listing 2 of 2 here] | > 1000 | 0.03 | – | –
CCC[C@]1(CCc2ccccc2)CC(=O)C([C@@H](CC)c2cccc(NS(=O)(=O)c3cn(C)cn3)c2)=C(O)O1 (stereo in doubt; Vb) [listing 1 of 2 here] | – | – | 560 | –
CCC[C@]1(CCc2ccccc2)CC(=O)C([C@@H](CC)c2cccc(NS(=O)(=O)c3cn(C)cn3)c2)=C(O)O1 (stereo in doubt; Va) [listing 1 of 2 here] | 580 | 0.12 | – | –
CCC[C@]1(CCc2ccccc2)CC(=O)C([C@@H](CC)c2cccc(NS(=O)(=O)c3cn(C)cn3)c2)=C(O)O1 (stereo in doubt; Vb) [listing 2 of 2 here] | 130 | 0.06 | – | –
CCC[C@]1(CCc2ccccc2)CC(=O)C([C@@H](CC)c2cccc(NS(=O)(=O)c3cn(C)cn3)c2)=C(O)O1 (stereo in doubt; Vc) [listing 2 of 2 here] | – | – | > 1000 | –
CCC[C@]1(CCc2ccccc2)CC(=O)C([C@@H](CC)c2cccc(NS(=O)(=O)c3cn(C)cn3)c2)=C(O)O1 (stereo in doubt; Va) [listing 2 of 2 here] | – | – | 1000 | –
CCC[C@@]1(CCc2ccccc2)CC(O)=C([C@H](CC)c2cccc(NS(=O)(=O)c3ccc(C(F)(F)F)cn3)c2)C(=O)O1 | – | – | – | half-life (in vivo): 5.4 h; clearance [6]: 2.83 mL/min/kg; IC90 [7]: 150 nM; bioavailability [8]: 30%; Ki (Pepsin A): 2000 nM; Ki (Cathepsin E): 9000 nM; Ki (Cathepsin D): 15000 nM; Vd [9]: 0.51 L/kg; Ki [5]: < 1 nM
